# What was measured:
# BGC-823 = experiment: Antitumor activity against human BGC823 cells by MTT assay; format: functional, cell-based
# Summary of the method: (§1)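 Screened in vitro by MTT assay on human gastric carcinoma BGC-823, nasopharyngeal carcinoma KB and hepatoma BEL-7402 cell lines; cis-diamminedichloroplatinum (DDP) served as positive control.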
# [1] = target: Acetylcholinesterase (Homo sapiens) (UniProt P22303); experiment: Inhibition of acetylcholinesterase at 25 uM
# KB = experiment: Antitumor activity against human KB cells by MTT assay; format: functional, cell-based; summary of the method: as §1
# Bel-7402 = experiment: Antitumor activity against human Bel7402 cells by MTT assay; format: functional, cell-based; summary of the method: as §1
# Sequence of Acetylcholinesterase (Homo sapiens) (P22303 whole entry): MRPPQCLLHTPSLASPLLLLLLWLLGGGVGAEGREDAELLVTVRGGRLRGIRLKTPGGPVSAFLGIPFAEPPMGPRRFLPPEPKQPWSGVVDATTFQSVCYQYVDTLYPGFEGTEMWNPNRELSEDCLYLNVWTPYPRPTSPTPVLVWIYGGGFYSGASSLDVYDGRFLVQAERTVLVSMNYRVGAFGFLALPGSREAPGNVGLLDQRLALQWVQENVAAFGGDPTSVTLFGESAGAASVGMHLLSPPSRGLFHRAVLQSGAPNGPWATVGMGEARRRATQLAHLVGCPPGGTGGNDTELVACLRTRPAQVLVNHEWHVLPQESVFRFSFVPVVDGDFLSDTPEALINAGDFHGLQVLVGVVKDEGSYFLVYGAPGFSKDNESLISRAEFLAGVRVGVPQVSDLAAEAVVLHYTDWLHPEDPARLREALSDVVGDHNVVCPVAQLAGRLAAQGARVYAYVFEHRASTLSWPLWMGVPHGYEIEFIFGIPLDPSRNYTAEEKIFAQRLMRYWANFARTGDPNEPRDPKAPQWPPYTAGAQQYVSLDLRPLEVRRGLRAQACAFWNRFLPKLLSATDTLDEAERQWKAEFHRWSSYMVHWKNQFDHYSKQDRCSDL
SMILES,IC50 (BGC-823),inhibition [1],IC50 (KB),IC50 (Bel-7402)
Cc1cccc(NC(=O)/C(C#N)=C/c2cc(O)c(O)c([N+](=O)[O-])c2)c1,5.6 µg/mL,2.73%,–,–
COc1c(O)ccc(/C=C(\C#N)C(=O)Nc2cccc(Cl)c2)c1[N+](=O)[O-],> 100 µg/mL,2.19%,> 100 µg/mL,65.3 µg/mL
N#C/C(=C\c1cc(O)c(O)c([N+](=O)[O-])c1)C(=O)Nc1cccc(Cl)c1,> 100 µg/mL,4.37%,72.7 µg/mL,40.1 µg/mL
N#C/C(=C\c1cc(O)c(O)c([N+](=O)[O-])c1)C(N)=O,> 100 µg/mL,1.09%,> 100 µg/mL,> 100 µg/mL
COc1ccc(NC(=O)/C(C#N)=C/c2cc(O)c(O)c([N+](=O)[O-])c2)cc1,45.4 µg/mL,4.64%,29.2 µg/mL,> 100 µg/mL
N#C/C(=C\c1cc(O)c(O)c([N+](=O)[O-])c1)C(=O)N(c1ccccc1)c1ccccc1,> 100 µg/mL,7.38%,104 µg/mL,56.2 µg/mL
COc1cc(/C=C(\C#N)C(=O)Nc2cccc(Cl)c2)cc([N+](=O)[O-])c1O,26.1 µg/mL,1.64%,56.6 µg/mL,21.1 µg/mL
N#C/C(=C\c1cc(O)c(O)c([N+](=O)[O-])c1)C(=O)N1CCCCC1,> 100 µg/mL,0.27%,> 100 µg/mL,> 100 µg/mL
N#C/C(=C\c1cc(O)c(O)c([N+](=O)[O-])c1)C(=O)Nc1ccccc1Cl,10.5 µg/mL,0.95%,37.4 µg/mL,24 µg/mL
N#C/C(=C\c1cc(O)c(O)c([N+](=O)[O-])c1)C(=O)N1CCOCC1,> 100 µg/mL,3%,> 100 µg/mL,> 100 µg/mL

# From ChEMBL document CHEMBL1153950, “The synthesis and biological evaluation of some caffeic acid amide derivatives: E-2-cyano-(3-substituted phenyl)acrylamides” (Bioorg Med Chem Lett, 2009)
